The record followed here is ChEMBL document CHEMBL5038571, “Design and Synthesis of EZH2-Based PROTACs to Degrade the PRC2 Complex for Targeting the Noncatalytic Activity of EZH2” (J Med Chem, 2021).

Each structure is given as a SMILES string. The source made the active and inactive calls. The calls are words filed in the database; no cut-off is given here.

The target in test [1] is T1, Protein cereblon/Histone-lysine N-methyltransferase EZH2 (Homo sapiens) (UniProt Q15910+Q96SW2). As to the kind of experiment: PROTAC activity at CRBN E3 ligase/EZH2 in PRC2 complex in human WSUDLCL2 cells assessed as reduction in H3K27me3 level at 1 uM incubated for 48 hrs by Western blot analysis. The format is cell-based. In outline: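 WSU-DLCL-2 cells treated 48 h (1 μM for the single-concentration screen), lysed; SDS-PAGE, nitrocellulose transfer, 5% milk block, primary antibody 4 °C overnight, chemiluminescence. Bands quantified by densitometry, normalized to GAPDH, expressed relative to DMSO-treated cells; mean ± SD of three independent experiments, t-test.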
T1 sequence (Q15910 whole entry, looked up): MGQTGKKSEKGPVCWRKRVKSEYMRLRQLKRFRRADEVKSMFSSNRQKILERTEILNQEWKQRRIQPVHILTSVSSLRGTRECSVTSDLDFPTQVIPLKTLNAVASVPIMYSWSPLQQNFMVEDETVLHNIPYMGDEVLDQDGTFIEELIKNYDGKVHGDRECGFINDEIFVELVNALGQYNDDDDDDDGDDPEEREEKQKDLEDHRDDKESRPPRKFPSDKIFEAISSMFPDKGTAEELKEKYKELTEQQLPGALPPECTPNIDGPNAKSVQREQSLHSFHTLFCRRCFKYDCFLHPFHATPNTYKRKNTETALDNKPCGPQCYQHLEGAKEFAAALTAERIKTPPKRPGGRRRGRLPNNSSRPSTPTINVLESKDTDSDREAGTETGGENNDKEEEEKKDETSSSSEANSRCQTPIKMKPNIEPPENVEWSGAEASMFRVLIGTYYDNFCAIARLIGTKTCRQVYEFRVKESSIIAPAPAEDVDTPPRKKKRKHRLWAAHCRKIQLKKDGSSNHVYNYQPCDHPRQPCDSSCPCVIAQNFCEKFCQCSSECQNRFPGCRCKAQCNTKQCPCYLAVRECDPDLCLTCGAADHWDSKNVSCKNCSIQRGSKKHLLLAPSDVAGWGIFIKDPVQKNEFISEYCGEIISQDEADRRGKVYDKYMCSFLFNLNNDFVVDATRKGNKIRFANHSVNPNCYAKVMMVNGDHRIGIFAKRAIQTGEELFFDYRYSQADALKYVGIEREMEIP
T1 sequence (Q96SW2 whole entry, looked up): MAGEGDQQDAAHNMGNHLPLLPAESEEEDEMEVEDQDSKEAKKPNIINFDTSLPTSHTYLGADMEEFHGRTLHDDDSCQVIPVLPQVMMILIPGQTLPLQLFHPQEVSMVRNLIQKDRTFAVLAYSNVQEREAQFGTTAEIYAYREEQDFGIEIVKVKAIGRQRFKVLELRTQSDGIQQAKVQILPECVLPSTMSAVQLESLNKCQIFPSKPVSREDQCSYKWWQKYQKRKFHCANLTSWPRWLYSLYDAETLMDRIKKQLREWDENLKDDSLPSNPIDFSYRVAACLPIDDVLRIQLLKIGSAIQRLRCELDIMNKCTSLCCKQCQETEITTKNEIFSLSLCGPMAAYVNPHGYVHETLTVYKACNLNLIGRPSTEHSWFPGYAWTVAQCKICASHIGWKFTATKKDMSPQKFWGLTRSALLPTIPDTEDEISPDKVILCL
A general note: Immunoblotting shows a protein as a band on a membrane.

The target in test [2] is Histone-lysine N-methyltransferase EZH2 (Homo sapiens, UniProt Q15910). The test is classed as cell-based, Sf9.
Histone-lysine N-methyltransferase EZH2, sequence (Q15910 whole entry): as the sequence (Q15910 whole entry, looked up) above
For test [3], the system named is NCI-H1299. As to the kind of experiment: Downregulation of CENPK mRNA expression in human NCI-H1299 cells at 10 uM incubated for 48 hrs by qRT-PCR analysis. The test is classed as functional, cell-based. In a few lines: (§1)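 Cells treated 48 h. Total RNA extracted with Trizol, reverse-transcribed, and SYBR RT-qPCR run: 95 °C 30 s, then 40 cycles of 95 °C 6 s and 60 °C 20 s. mRNA normalized to the DMSO-treated group. Mean SD of three independent experiments, t-test versus DMSO.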
Background: Quantitative PCR measures a nucleic acid by following its amplification.

The subject of another test is WSUDLCL2. As to the kind of experiment: Antiproliferative activity against human WSUDLCL2 cells harboring EZH2-Y641F mutant assessed as inhibition of cell growth at 10 uM incubated for 9 days by optical microscopic analysis. The following applies: time 9.0 day. The test is classed as functional, cell-based. In a few lines: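 WSU-DLCL-2 cells seeded at 5 × 10³ per well, incubated 24 h, then exposed to 10 μM compound for 9 days with medium refreshed. Cells photographed and counted on days 1, 3, 5, 7 and 9. Mean SD of three independent experiments, t-test versus DMSO.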

Test [4] deals with A549. As to the kind of experiment: Downregulation of […] mRNA expression in human A549 cells at 10 uM incubated for 48 hrs by qRT-PCR analysis. The test is classed as functional, cell-based. In a few lines:
as §1

Test [5] concerns A549. The test is described as follows: Downregulation of ARL6IP mRNA expression in human A549 cells at 10 uM incubated for 48 hrs by qRT-PCR analysis. The test is classed as functional, cell-based. In a few lines:
as §1

Test [6] concerns A549. As to the kind of experiment: Downregulation of CEP76 mRNA expression in human A549 cells at 10 uM incubated for 48 hrs by qRT-PCR analysis. The format is functional, cell-based. In outline: as §1
Test [7] concerns A549. The test is described as follows: Downregulation of CENPK mRNA expression in human A549 cells at 10 uM incubated for 48 hrs by qRT-PCR analysis. The format is functional, cell-based. In outline:
as §1

Test [8] relates to A549. The test is described as follows: Downregulation of CHEK1 mRNA expression in human A549 cells at 10 uM incubated for 48 hrs by qRT-PCR analysis. The test is classed as functional, cell-based. In a few lines: as §1
For test [9], the system named is A549. The test is described as follows: Downregulation of TACC3 mRNA expression in human A549 cells at 10 uM incubated for 48 hrs by qRT-PCR analysis. The format is functional, cell-based. In a few lines:
as §1

In test [10] the test system is NCI-H1299. The test is described as follows: Downregulation of […] mRNA expression in human NCI-H1299 cells at 10 uM incubated for 48 hrs by qRT-PCR analysis. The test is classed as functional, cell-based. In outline:
as §1

Test [11] deals with NCI-H1299. The test is described as follows: Downregulation of ARL6IP mRNA expression in human NCI-H1299 cells at 10 uM incubated for 48 hrs by qRT-PCR analysis. The format is functional, cell-based. In a few lines:
as §1

The test system of test [12] is NCI-H1299. The test is described as follows: Downregulation of CEP76 mRNA expression in human NCI-H1299 cells at 10 uM incubated for 48 hrs by qRT-PCR analysis. The test is classed as functional, cell-based. In outline: as §1
For test [13], the system named is NCI-H1299. As to the kind of experiment: Downregulation of CHEK1 mRNA expression in human NCI-H1299 cells at 10 uM incubated for 48 hrs by qRT-PCR analysis. The test is classed as functional, cell-based. In a few lines: as §1
For test [14], the system named is NCI-H1299. The test is described as follows: Downregulation of TACC3 mRNA expression in human NCI-H1299 cells at 10 uM incubated for 48 hrs by qRT-PCR analysis. The test is classed as functional, cell-based. In outline: as §1
The subject of test [15] is MDA-MB-468. As to the kind of experiment: Downregulation of […] mRNA expression in human MDA-MB-468 cells at 10 uM incubated for 48 hrs by qRT-PCR analysis. The format is functional, cell-based. In outline:
as §1

For test [16], the system named is MDA-MB-468. The test is described as follows: Downregulation of ARL6IP mRNA expression in human MDA-MB-468 cells at 10 uM incubated for 48 hrs by qRT-PCR analysis. The format is functional, cell-based. In a few lines:
as §1

Test [17] deals with MDA-MB-468. As to the kind of experiment: Downregulation of CEP76 mRNA expression in human MDA-MB-468 cells at 10 uM incubated for 48 hrs by qRT-PCR analysis. The format is functional, cell-based. In a few lines: as §1
Test [18] relates to MDA-MB-468. The test is described as follows: Downregulation of CHEK1 mRNA expression in human MDA-MB-468 cells at 10 uM incubated for 48 hrs by qRT-PCR analysis. The test is classed as functional, cell-based. In outline: as §1
Test [19] has as its system MDA-MB-468. The test is described as follows: Downregulation of TACC3 mRNA expression in human MDA-MB-468 cells at 10 uM incubated for 48 hrs by qRT-PCR analysis. The format is functional, cell-based. In outline:
as §1

Test [20] relates to A549. The test is described as follows: Antiproliferative activity against human A549 cells harboring SWI/SNF mutant assessed as inhibition of cell growth at 10 uM treated for 9 days by optical microscopic analysis. The test is classed as functional, cell-based. The following applies: time 9.0 day. In outline:
(§2)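 Cells seeded at 5 × 10³ per well, grown 24 h, then exposed to compound at 10 μM for 9 days with medium refreshed. Cells were photographed and counted on days 1, 3, 5, 7 and 9. For lines 1-2, EZH2-targeting or control shRNA was induced in the cells. Mean SD of three independent experiments; t-test against control.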

The test system of test [21] is NCI-H1299. As to the kind of experiment: Antiproliferative activity against human NCI-H1299 cells harboring SWI/SNF mutant assessed as inhibition of cell growth at 10 uM treated for 9 days by optical microscopic analysis. The following applies: time 9.0 day. The format is functional, cell-based. In a few lines: as §2
Test [22] deals with MDA-MB-468. As to the kind of experiment: Downregulation of CENPK mRNA expression in human MDA-MB-468 cells at 10 uM incubated for 48 hrs by qRT-PCR analysis. The format is functional, cell-based. In outline: as §1
In test [23] the target is T1, Protein cereblon/Histone-lysine N-methyltransferase EZH2 (Homo sapiens). As to the kind of experiment: PROTAC activity at CRBN E3 ligase/EZH2 in PRC2 complex in human WSUDLCL2 cells assessed as reduction in EZH2 level at 2.5 uM measured after 48 hrs by Western blot analysis. The format is cell-based. In a few lines:
(§3)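 WSU-DLCL-2 cells exposed 48 h to PROTAC or control analogues at 2.5 μM, with thalidomide and EPZ6438 at 10 μM; PRC2 subunit levels then read by western blot.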

Test [24] has the same target. As to the kind of experiment: PROTAC activity at CRBN E3 ligase/EZH2 in PRC2 complex in human WSUDLCL2 cells assessed as reduction in SUZ12 level at 2.5 uM measured after 48 hrs by Western blot analysis. The test is classed as cell-based. In outline: as §3
Test [25] has the same target. The test is described as follows: PROTAC activity at CRBN E3 ligase/EZH2 in PRC2 complex in human WSUDLCL2 cells assessed as reduction in EED level at 2.5 uM measured after 48 hrs by Western blot analysis. The format is cell-based. In a few lines: as §3
For test [26] the target is unchanged. The test is described as follows: PROTAC activity at CRBN E3 ligase/EZH2 in PRC2 complex in human WSUDLCL2 cells assessed as reduction in RbAp48 level at 2.5 uM measured after 48 hrs by Western blot analysis. The test is classed as cell-based. In outline: as §3
Test [27] has as its system A549. The test is described as follows: Antiproliferative activity against EZH2-knockdown human A549 cells assessed as inhibition of cell growth at 10 uM treated for 9 days by optical microscopic analysis. The conditions noted are these: time 9.0 day. The format is functional, cell-based. In a few lines:
as §2

In test [28] the test system is NCI-H1299. The test is described as follows: Antiproliferative activity against EZH2-knockdown human NCI-H1299 cells assessed as inhibition of cell growth at 10 uM treated for 9 days by optical microscopic analysis. The conditions noted are these: time 9.0 day. The test is classed as functional, cell-based. In a few lines: as §2

By IC50 is commonly meant the point on the concentration scale where inhibition reaches its midpoint. For `CC[C@H](C)n1cc(C)c2c(C(=O)NCc3c(C)cc(C)[nH]c3=O)cc(-c3ccc(N4CCN(CCCCCCCCCOc5cccc6c5C(=O)N(C5CCC(=O)NC5=O)C6=O)CC4)nc3)cc21` (some centres not stated), in [1], the outcome was Active. The same compound had an IC50 in test [2] of 16 nM.
For the compound `CCN(c1cc(-c2ccc(CN3CCN(CCCCOc4cccc5c4C(=O)N(C4CCC(=O)NC4=O)C5=O)CC3)cc2)cc(C(=O)NCc2c(C)cc(C)[nH]c2=O)c1C)C1CCOCC1` (configuration not stated), the outcome in test [1] was Active. Further, the midpoint of inhibition in [2], the IC50, lay at 3.7 nM.
As to `CC[C@H](C)n1cc(C)c2c(C(=O)NCc3c(C)cc(C)[nH]c3=O)cc(-c3ccc(N4CCN(CCCCCCCCCCOc5cccc6c5C(=O)N(C5CCC(=O)NC5=O)C6=O)CC4)nc3)cc21` (some centres not stated), in [1], the outcome was Active. In test [2], this compound returned an IC50 of 144 nM.
The matching figures for `CCN(c1cc(-c2ccc(CN3CCN(CCCCCCCCCOc4cccc5c4C(=O)N(C4CCC(=O)NC4=O)C5=O)CC3)cc2)cc(C(=O)NCc2c(C)cc(C)[nH]c2=O)c1C)C1CCOCC1` (configuration not stated): “Active” and 15 nM.
Turning to `CC[C@H](C)n1cc(C)c2c(C(=O)NCc3c(C)cc(C)[nH]c3=O)cc(-c3ccc(N4CCN(CCCCOc5cccc6c5C(=O)N(C5CCC(=O)NC5=O)C6=O)CC4)nc3)cc21` (some centres not stated), the IC50 in test [2] is 5.5 nM.
For the compound `CCN(c1cc(-c2ccc(CN3CCOCC3)cc2)cc(C(=O)NCc2c(C)cc(C)[nH]c2=O)c1C)C1CCOCC1`, the outcome with NCI-H1299 [3], in the test with A549 [4], in the test with A549 [5], in the test on A549 [6], in the test with A549 [7] and in the test with A549 [8] was inactive. Moreover, the result in the test with A549 [9], with NCI-H1299 [10], in the test with NCI-H1299 [11], with NCI-H1299 [12], in the test with NCI-H1299 [13] and with NCI-H1299 [14] was inactive. In addition, the result with MDA-MB-468 [15], in the test on MDA-MB-468 [16], in the test on MDA-MB-468 [17], with MDA-MB-468 [18], in the test with MDA-MB-468 [19] and in the test with A549 [20] was inactive. The outcome in the test with NCI-H1299 [21] and in the test on MDA-MB-468 [22] was inactive. In the test on WSUDLCL2, the result was Active.
As for `CCN(c1cc(-c2ccc(CN3CCN(CCCCCCCOc4cccc5c4C(=O)N(C4CCC(=O)N(C)C4=O)C5=O)CC3)cc2)cc(C(=O)NCc2c(C)cc(C)[nH]c2=O)c1C)C1CCOCC1` (configuration not stated), the midpoint of inhibition in test [2], the IC50, lay at 1.93 nM. For the same compound, the result (in test [23]; in test [24]; in [25]; in [26]; in the test on A549 [27]; with NCI-H1299 [28]) was inactive.
For the compound `CCN(c1cc(-c2ccc(CN3CCN(CCCCCCCCOc4cccc5c4C(=O)N(C4CCC(=O)NC4=O)C5=O)CC3)cc2)cc(C(=O)NCc2c(C)cc(C)[nH]c2=O)c1C)C1CCOCC1` (configuration not stated), the outcome in test [1] was Active. For the same compound, the IC50 in test [2] was 3.4 nM.
Regarding `CCN(c1cc(-c2ccc(CN3CCN(CCCCCOc4cccc5c4C(=O)N(C4CCC(=O)NC4=O)C5=O)CC3)cc2)cc(C(=O)NCc2c(C)cc(C)[nH]c2=O)c1C)C1CCOCC1` (configuration not stated), in [2], the IC50 worked out at 4.5 nM.
For the compound `CC[C@H](C)n1cc(C)c2c(C(=O)NCc3c(C)cc(C)[nH]c3=O)cc(-c3ccc(N4CCN(CCCCCCCCCCCOc5cccc6c5C(=O)N(C5CCC(=O)NC5=O)C6=O)CC4)nc3)cc21` (some centres not stated), the result in test [1] was Active. In addition, the IC50 in test [2] was 165 nM.
